Our source for the ED50, inhibition in vivo and LD50 values is ChEMBL document CHEMBL1122640, “Studies on heterocyclic compounds. 6. Synthesis and analgesic and antiinflammatory activities of 3,4-dimethylpyrano[2,3-c]pyrazol-6-one derivatives” (J Med Chem, 1984).

The species entered for one series is Mus musculus. In words: Compound was tested for […] activity by phenylquinone writhing method in mice. The format is functional. The procedure, abridged:
(§1)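 Phenylquinone (0.03% in 5% aqueous ethanol, 10 mL/kg ip) given to female ddN mice (18-22 g); test drug given orally 30 min beforehand. Writhes counted over 15 min, starting 5 min after phenylquinone. Five to ten mice per dose; values given with range and n.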
On the technique in general: Writhing tests count abdominal constrictions after an irritant is injected.

Series [1] deals with Rattus norvegicus. In words: Antiinflammatory activity, % inhibition was reported 3 hr after carrageenan injection in the hind paw edema test in rats: dose=80 mg/kg. Format: functional. The method, boiled down:
(§2)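 Male Wistar rats (90-120 g); paw edema raised by subcutaneous injection of 0.1 mL 1% carrageenin into the hind foot pad. Drug given orally at 80 mg/kg. Swelling inhibition read 3 h after carrageenin and compared with vehicle control for significance.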

Another series deals with Mus sp. Nature of the series: Analgesic activity by phenylquinone writhing method in mice after peroral administration. The format is functional. Conditions: po. The method, boiled down: as §1
Series [2] relates to Rattus norvegicus. In words: Compound was tested for antiinflammatory activity and the % inhibition was reported 3 hr after carrageenan injection in the hind paw edema test in rats: dose=80 mg/kg. The format is functional. The procedure, abridged:
as §2
On the technique in general: Carrageenan injected into the paw causes an acute inflammation.

For series [3], the system named is Rattus norvegicus. In words: Antiinflammatory activity, % inhibition was reported 3 hr after carrageenan injection in the hind paw edema test in rats: dose=80 mg/kg. Format: functional. The procedure, abridged: as §2
For series [4], the system named is Rattus norvegicus. In words: Compound was tested for antiinflammatory activity and the % inhibition was reported 3 h after carrageenan injection in the hind paw edema test in rats: dose=40 mg/kg, p.o. Format: functional. The following applies: po. The method, boiled down: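 Male Wistar rats (90-120 g) given 0.1 mL 1% carrageenin subcutaneously into the hind foot pad. Drug given po at 40 mg/kg. Edema inhibition read at 3 h after carrageenin and compared with vehicle control.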

The nature of series [5]: Acute lethal toxicity on day 7 was determined. The format is organism-based. Conditions: mouse, in vivo.

Consider `CCCCCn1nc2oc(=O)cc(C)c2c1C`, for which, in the series listed under Mus musculus, it took a dose of 60.6 mg/kg to reach the 50% effect level (ED50). Further, the inhibition in vivo (usually the relative decrease from the control value, in per cent) at 80 mg/kg in the series with Rattus norvegicus [1] is -5.4%.
For `CCCn1nc2oc(=O)cc(C)c2c1C` the same measures were 72.6 mg/kg and 4.9%.
For `Cc1cc(=O)oc2nn(CCO)c(C)c12` the same measures were above 100 mg/kg and 1.8%.
Regarding `CC(=O)n1nc2oc(=O)cc(C)c2c1C`, the ED50 – broadly, the dose at which the effect has come halfway, by size or by number of responders – in the series on Mus sp. was found to be 12.2 mg/kg. For the same compound, in the series with Rattus norvegicus [1], the inhibition in vivo at 80 mg/kg is 4.5%.
In the series filed under Mus musculus, `CCn1nc(C)c2c(C)cc(=O)oc21` registered an ED50 of 24.9 mg/kg. In addition, in the series on Rattus norvegicus [1], the inhibition in vivo at 80 mg/kg was 12.1%.
`CCCCn1nc2oc(=O)cc(C)c2c1C` displayed an ED50 in the series filed under Mus musculus above 100 mg/kg. The inhibition in vivo at 80 mg/kg in the series with Rattus norvegicus [1] was -3.1%.
Regarding `CCN(CC)CCn1nc2oc(=O)cc(C)c2c1C`, the ED50 in the series listed under Mus musculus was found to be 100 mg/kg. For the same compound, in the series with Rattus norvegicus [2], the inhibition in vivo at 80 mg/kg was determined as 17%.
With `Cc1cc(=O)oc2c1c(C)nn2C(C)C`, in the series filed under Mus musculus, the 50% effective dose (ED50) was above 100 mg/kg. Also, the inhibition in vivo at 80 mg/kg in the series on Rattus norvegicus [1] is 1.1%.
`Cc1cc(=O)oc2nn(C(=O)c3ccco3)c(C)c12` showed an ED50 with Mus sp. of 74.3 mg/kg. Further, the inhibition in vivo at 80 mg/kg in the series on Rattus norvegicus [1] came out at 2.2%.
For `Cc1cc(=O)oc2nn(C(=O)c3ccccc3)c(C)c12` the same measures were 35 mg/kg and 11.9%.
The matching figures for `Cc1cc(=O)oc2nn(C(=O)CCl)c(C)c12`: above 100 mg/kg and 5.2%.
For the compound `Cc1cc(=O)oc2c1c(CC(=O)O)nn2C`, the median effective dose (ED50) in the series filed under Mus musculus is above 100 mg/kg. For the same compound, in the series with Rattus norvegicus [1], the inhibition in vivo at 80 mg/kg was -3.1%.
Regarding `CCn1nc2oc(=O)cc(C)c2c1C`, the ED50 in the series filed under Mus musculus came out at 14.6 mg/kg. Moreover, the inhibition in vivo at 80 mg/kg in the series with Rattus norvegicus [3] came to 13.1%.
In the case of `Cc1cc(O)oc2nnc(CC(=O)O)c1-2`, the median effective dose (ED50) in the series listed under Mus musculus was above 100 mg/kg. For the same compound, the inhibition in vivo at 80 mg/kg in the series on Rattus norvegicus [1] worked out at 6.4%.
On to `Cc1cccc(Nc2ccccc2C(=O)O)c1C` [MEFENAMIC ACID], for which the 50% effect level in the series listed under Mus musculus (ED50) was put at a dose of 45.9 mg/kg. In addition, the inhibition in vivo at 40 mg/kg in the series on Rattus norvegicus [4] amounted to 33.1%.
Take `CCOC(=O)Cc1nnc2oc(O)cc(C)c1-2`: the ED50 in the series filed under Mus musculus was above 100 mg/kg. Further, the inhibition in vivo at 80 mg/kg in the series with Rattus norvegicus [1] is -4.1%.
Consider `CC(C)Cc1ccc(C(C)C(=O)O)cc1` (centres undefined) [IBUPROFEN], for which the ED50 in the series filed under Mus musculus turned out to be 50 mg/kg. Besides, in the series on Rattus norvegicus [2], the inhibition in vivo at 80 mg/kg turned out to be 39%.
In the series filed under Mus musculus, `Cc1cc(=O)oc2nn(CCN3CCOCC3)c(C)c12` had an ED50 above 100 mg/kg. For the same compound, in the series with Rattus norvegicus [1], the inhibition in vivo at 80 mg/kg turned out to be 4.4%.
In the series filed under Mus musculus, `Cc1cc(=O)oc2c1c(C)nn2C` registered an ED50 of 11.6 mg/kg. In series [5], the LD50 – broadly, the dose expected to kill half of the subjects tested – at 7 day was above 1500 mg/kg. For the same compound, the inhibition in vivo at 80 mg/kg in the series on Rattus norvegicus [1] came out at 4.7%.
For the compound `Cc1cc(=O)oc2c1c(C)nn2CCO`, it took a dose of 100 mg/kg to reach the 50% effect level in the series listed under Mus musculus (ED50). The inhibition in vivo at 80 mg/kg with Rattus norvegicus [1] is -0.9%.
For `CCOC(=O)Cc1nn(C)c2oc(=O)cc(C)c12` the same measures were above 100 mg/kg and -3.1%.
With `Cc1cc(=O)oc2nn(C(C)C)c(C)c12`, the ED50 in the series listed under Mus musculus turned out to be 35.3 mg/kg. Also, in the series with Rattus norvegicus [1], the inhibition in vivo at 80 mg/kg stood at 3.7%.
In the series filed under Mus musculus, `CCCn1nc(C)c2c(C)cc(=O)oc21` yielded an ED50 of 54.3 mg/kg. For the same compound, the inhibition in vivo at 80 mg/kg with Rattus norvegicus [1] was -0.6%.
Turning to `Cc1cc(=O)oc2nn(C)c(C)c12`, the ED50 in the series listed under Mus musculus was determined as 6.09 mg/kg. Also, in series [5], the LD50 at 7 day was found to be 250 mg/kg. For the same compound, the inhibition in vivo at 80 mg/kg with Rattus norvegicus [1] amounted to 3.3%.
In the series filed under Mus musculus, `CCCCn1nc(C)c2c(C)cc(=O)oc21` registered an ED50 above 100 mg/kg. In the series with Rattus norvegicus [1], the inhibition in vivo at 80 mg/kg was -0.9%.
Consider `Cc1c(N(C)C)c(=O)n(-c2ccccc2)n1C` [AMINOPYRINE], for which, in the series filed under Mus musculus, it took a dose of 19.2 mg/kg to reach the 50% effect level (ED50). The inhibition in vivo at 80 mg/kg in the series on Rattus norvegicus [2] stood at 17.5%.
Compound `CC(=O)Oc1ccccc1C(=O)O` [ASPIRIN] gave an ED50 in the series on Mus sp. above 100 mg/kg.
For `CCCCCn1nc(C)c2c(C)cc(=O)oc21`, the ED50 in the series filed under Mus musculus was above 100 mg/kg. Further, the inhibition in vivo at 80 mg/kg in the series on Rattus norvegicus [1] turned out to be 3.5%.
`Cc1cc(=O)oc2nn(CCCl)c(C)c12` returned an ED50 in the series on Mus sp. of 56 mg/kg. For the same compound, the inhibition in vivo at 80 mg/kg with Rattus norvegicus [1] was -2.1%.
